Screening results as filed in PubChem BioAssay.
The list is not random: actives were taken first. Their share in the collection is about 1.6%.
TDP2 inh: human TDP2 enzyme inhibitors, primary screen, biochemical, epi absorbance, recombinant enzyme | inhibition, % at 12.8 µM | T5PNP hydrolysis, p-nitrophenol absorbance 415 nm | Tyrosyl-DNA phosphodiesterase 2 (Homo sapiens), O95551 | 370,000 compounds, 0.34% hits;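 active = inhibition above the mean of all tested compounds plus 3 SD, set per campaign, cut at about 25% in these data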;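 note: 0% = DMSO with enzyme and 100% = buffer with substrate but no TDP2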
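System: recombinant human TDP2 / Amount: 120 nM TDP2 per well / Also added: 5 mM T5PNP chromogenic substrate / Doses: 12.8 µM single point, 1% DMSO / Incubation: 2 h at 37 °C / Detection: p-Nitrophenol epi absorbance / Evaluation: % inhibition relative to enzyme-containing and enzyme-free wells / Repeats: singlicate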
LEDGF integ inh: blockers of LEDGF/p75-dependent integrase strand transfer – biochemical, TR-FRET, high throughput, primary screen; 370,000 compounds, 0.64% hits; inhibition, % at 3.7 µM; AID 743269, 2014; TR-FRET IN-LEDGF/p75 DNA integration, Eu/Cy5; HIV-1 integrase (with human LEDGF/p75);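 active = inhibition above the screen-wide mean plus 3 SD, cut at about 13% in these data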;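 note: signal is the Cy5 over europium emission ratio at 671 and 618 nm; 0% = plate median of compound wells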
MBD2 inh: inhibitors of MBD2 binding to methylated DNA, primary screen, biochemical, TR-FRET, DNA-binding domain, human; MBD2 binding to methylated oligonucleotide; inhibition, % at 4.4 µM; 370,000 compounds, 0.31% hits; in the data active = inhibition above about 13%
Target sequence (Q9UBB5 whole entry, looked up, the tested form may be a part): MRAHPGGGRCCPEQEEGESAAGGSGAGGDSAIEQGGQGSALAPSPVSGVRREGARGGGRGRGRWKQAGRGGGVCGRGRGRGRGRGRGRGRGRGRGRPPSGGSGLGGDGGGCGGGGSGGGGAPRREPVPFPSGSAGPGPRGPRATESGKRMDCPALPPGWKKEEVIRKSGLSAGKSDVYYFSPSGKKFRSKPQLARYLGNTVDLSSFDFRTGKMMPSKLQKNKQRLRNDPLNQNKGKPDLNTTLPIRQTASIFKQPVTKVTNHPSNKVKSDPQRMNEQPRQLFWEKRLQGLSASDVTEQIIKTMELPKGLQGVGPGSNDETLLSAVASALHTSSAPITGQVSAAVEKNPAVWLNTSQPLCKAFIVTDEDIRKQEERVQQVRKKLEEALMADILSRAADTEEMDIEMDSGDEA
UHRF1 binding: UHRF1 methylated DNA binding inhibitors, primary screen, counter-screen for MBD2 inhibitor project, biochemical, TR-FRET, human UHRF1, single concentration; E3 ubiquitin-protein ligase UHRF1 (Homo sapiens), Q96T88; UHRF1 binding to methylated oligo; inhibition, % at 4.4 µM; 370,000 compounds, 0.75% hits; AID 687016, 2013;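 note: UHRF1 SRA domain binding a hemimethylated CpG hairpin DNA probe; 0% = median of test compound wells and 100% = reference inhibitor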
UHRF1 ctr MBD2: UHRF1 methylated DNA binding inhibitors, counter-screen for MBD2 inhibitor project, biochemical, TR-FRET, human UHRF1; shares compounds with MBD2 inh; UHRF1 binding to methylated oligonucleotide; inhibition, % at 4.4 µM; 1,000 compounds, 25% hits; AID 720530, 2013;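 note: UHRF1 SRA domain binding a labeled hemimethylated CpG hairpin DNA; 0% = vehicle only and 100% = reference inhibitor with vehicle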
MBD2 DBD conf: inhibitors of MBD2 binding to methylated DNA, confirmation, biochemical, TR-FRET, DNA-binding domain, human | shares compounds with MBD2 inh | TR-FRET MBD2-DBD binding to methylated oligonucleotide | inhibition, % at 4.4 µM | 1,000 compounds, 26% hits | AID 720531, 2013; in the data active = inhibition above about 14%
The depositor's hits bear a star; / = not tested or not shown. Cut-off read from the data, not from the text of the source, unless noted: active = inhibition above about 21%; inactive = the rest.

SMILES | TDP2 inh | LEDGF integ inh | MBD2 inh | UHRF1 binding | UHRF1 ctr MBD2 | MBD2 DBD conf
COc1cccc(OC)c1C(=O)Nc1ccc(N2CCN(C(=O)c3cccs3)CC2)cc1 | 16 | 2 | -3 | 1 | / | /
Cc1ccc(-c2c(C)c(-c3ccc(F)cc3)nc(N)c2C#N)o1 | -5 | 2 | 19* | -3 | -1 | 5
COc1cccc(NC(=O)CCC2CCN(C(=O)c3cccc(NC(C)=O)c3)CC2)c1 | 5 | 1 | 36* | 2 | 5 | 2
COc1cc(C(=O)Nc2ccccc2SCc2cc(=O)n3nc(C)sc3n2)cc(OC)c1OC | 3 | -1 | 4 | 2 | / | /
COc1ccc(N2CCN(C(=O)c3ccc(CS(=O)c4cccc(C)c4)o3)CC2)cc1 (stereo not drawn) | -6 | -1 | 14* | 23* | 5 | 4
O=[N+]([O-])c1ccccc1/C=N/OCc1ccccc1 | 6 | 1 | -3 | 2 | / | /
CCN=C1NC(c2ccc(F)cc2)C(C(=O)OC)=C(C)N1Cc1ccccc1C(F)(F)F (stereo not drawn) | 0 | -1 | 0 | 0 | / | /
O=C(NCC(c1cccs1)N1CCOCC1)c1cn(-c2ccccc2)nc1-c1ccc(Cl)cc1 (stereo not drawn) | 2 | 4 | 14* | -5 | 7 | 3
CCC(=O)c1ccc(OCC(=O)OC(C)C(=O)NCc2ccc3c(c2)OCO3)cc1 (stereo not drawn) | -6 | 2 | 79* | -1 | 9 | 2
COC(=O)c1c(C(=O)OC)c(C)n(Cc2ccco2)c1C | 10 | 0 | 5 | 13 | / | /
COc1ccc(S(=O)(=O)NCc2ccncc2)cc1NC(=O)c1ccccc1 | 19 | 4 | 16* | 33* | 5 | 2
COc1ccc(-c2nn(C)c3sc(C(=O)NCCN(C)C)cc23)cc1OC | -7 | -6 | 18* | 28* | 29* | 25*
CCCSC1=N/C(=C\C=C\c2ccco2)C(=O)S1 | 6 | 69* | 57* | 95* | 27* | 10
COc1ccc(N(C(=O)Cn2nnc(-c3ccc(Cl)cc3)n2)C(C(=O)NCC2CCCO2)c2ccc(C)cc2)cc1 (stereo not drawn) | 0 | 1 | -5 | -2 | / | /
c1ccc2c(c1)C1=NCCN1c1ccccc1-2 | 6 | -2 | 26* | -12 | -1 | 39*
COc1ccc2c(CC(=O)N3CCN(S(=O)(=O)c4ccc(F)cc4)CC3)coc2c1 | -11 | 8 | 73* | 7 | 12 | 6
CCC1CCc2c([nH]c3ccccc3c2=O)O1 (stereo not drawn) | 3 | 5 | 13* | 22* | 6 | 0
O=C(c1cc(-c2ccco2)nc2ccccc12)N1CCN(Cc2ccccc2)CC1 | -4 | 6 | 1 | -1 | / | /
O=C(/C=C/c1ccc(-c2ccccc2[N+](=O)[O-])o1)c1ccco1 | -1 | 11 | 14* | 34* | 5 | -1
CCCCCN1CCCCC(NC(=O)c2c(F)cccc2F)C1=O (stereo not drawn) | -12 | 3 | 6 | -1 | / | /
CC(C)(C)C1CCc2onc(C(=O)NCc3ccc(F)cc3)c2C1 (stereo not drawn) | -12 | 1 | 17* | 17 | 2 | 2
CCCc1cc(=O)[nH]c2nnc(SCC(=O)Nc3ccc(NC(C)=O)cc3)n12 | -7 | -4 | 4 | 2 | / | /
O=C(NCc1ccccc1)O[C@H]1CC[C@@]23CCCN2C(=O)CCC[C@H]3C1 | -2 | -2 | 0 | 1 | / | /
Cn1c(=O)cc(OCCCC(=O)Nc2cc(C(F)(F)F)ccn2)c2ccccc21 | -3 | 0 | -3 | 0 | / | /
COc1ccc(N=C2Sc3ccccc3[C@@H]3C[C@H]4[C@H](CON4C)CN23)c(OC)c1 | -13 | 2 | -3 | -1 | / | /
SMILES | TDP2 inh | LEDGF integ inh | MBD2 inh | UHRF1 binding | UHRF1 ctr MBD2 | MBD2 DBD conf
CCCNC(=O)c1ccc2c(=O)n3c(-c4ccc(C)cc4)csc3nc2c1 | 2 | 2 | 15* | 16 | 0 | 7
COc1ccc2c(COC(=O)CC3Sc4ccccc4NC3=O)cc(=O)oc2c1 (stereo not drawn) | 2 | 0 | -3 | -1 | / | /
COc1ccc(-n2c(SCC(=O)NNC(=S)Nc3ccc(C)cc3)nnc2-c2ccccc2)cc1 | 7 | 1 | -2 | -5 | / | /
CCOC(=O)C1CCN(CC(=O)Nc2c(C(=O)OC)[nH]c3cccc(Cl)c23)CC1 | -8 | 2 | 14* | -1 | 3 | 6
CCCn1c(CNC(=O)c2ccccc2)nc2ccccc21 | -1 | -2 | -4 | -3 | / | /
COc1ccc(-c2c(C(=O)c3ccccc3)[nH]c(N)c2C(=O)c2ccccc2)cc1OC | -11 | -2 | 1 | 1 | / | /
Cc1c(Cl)c(C(F)(F)F)nn1CC(=O)NCc1ccco1 | 5 | -2 | -1 | -2 | / | /
Cc1ccc(N=C2NC(=O)/C(=C\c3ccco3)S2)cc1 | 4 | 4 | 0 | 0 | / | /
Oc1ccc(/C=N/NC(=S)Nc2cccnc2)c(O)c1 | -12 | -8 | -5 | -13 | / | /
C[C@H](NS(=O)(=O)c1ccccc1F)C(=O)OCC(=O)N1CCc2ccccc21 | -3 | -3 | 17* | -1 | 7 | 2
O=C(CCNS(=O)(=O)c1ccc(Cl)cc1)N1CCN(c2ncccn2)CC1 | 3 | 0 | 1 | 2 | / | /
Cc1ccccc1-c1nc2ccccc2c(=O)n1/N=C/c1ccc([N+](=O)[O-])cc1 | -10 | 7 | 15* | 1 | -1 | 1
CC(=O)N1CCN(c2ccc(N3CCN(C(C)=O)[C@H](C)C3)c(C)c2)[C@@H](C)C1 | -12 | 7 | -6 | -58 | / | /
O=C(NCCN1CCN(C(=O)c2ccc(F)cc2)CC1)c1ccc(F)cc1 | 2 | 0 | 14* | 0 | 11 | 3
Cc1cc(C)c(-c2cc(NC(=O)COC(=O)c3ccc(C#N)cc3)n(-c3ccccc3)n2)cc1C | -2 | -3 | -4 | 15 | / | /
CC1Sc2ccccc2N(Cc2ccc(OC(F)(F)F)cc2)C1=O (stereo not drawn) | -1 | -1 | 26* | 17 | 5 | 5
O=C1NC(=S)S/C1=C\c1ccc(SCc2ccccc2)o1 | 16 | 43* | 29* | 82* | 12 | 10
Cc1cc(NC(=O)Cc2cn(C)c3ccccc23)ccc1Nc1cccnc1 | 1 | 2 | -5 | -1 | / | /
CC(=O)c1cccc(OCC(=O)N(C)CC(=O)NCc2ccco2)c1 | -7 | 30* | 22* | 49* | 43* | 18*
